# Reference: ChEMBL document CHEMBL1155210, “The discovery of tertiary-amine LXR agonists with potent cholesterol efflux activity in macrophages” (Bioorg Med Chem Lett, 2009)
# Molecular target: Oxysterols receptor LXR-beta (Homo sapiens) (UniProt P55055)
# Assay: Agonist activity at human LXRbeta assessed as association of SRC1 to LXRbeta ligand binding domain by FRET based cell-free ligand sensing assay relative to 2-(3-(3-((2-chloro-3-(trifluoromethyl)benzyl)(2,2-diphenylethyl)amino)propoxy)phenyl)acetic acid
# Set-up: concentration or dose not given beside the values
row,Activity [%],Compound
1,80,C[C@@H](CCOc1cccc(CC(=O)O)c1)N(Cc1cccc(C(F)(F)F)c1Cl)CC(c1ccccc1)c1ccccc1
2,76,C[C@H](CCN(Cc1cccc(C(F)(F)F)c1Cl)CC(c1ccccc1)c1ccccc1)Oc1cccc(CC(=O)O)c1
3,26,O=C(O)Cc1ccc2oc(CCN(Cc3cccc(C(F)(F)F)c3Cl)CC(c3ccccc3)c3ccccc3)cc2c1

# Molecular target: T1, Oxysterols receptor LXR-beta (Homo sapiens, UniProt P55055)
# T1 sequence (P55055 whole entry): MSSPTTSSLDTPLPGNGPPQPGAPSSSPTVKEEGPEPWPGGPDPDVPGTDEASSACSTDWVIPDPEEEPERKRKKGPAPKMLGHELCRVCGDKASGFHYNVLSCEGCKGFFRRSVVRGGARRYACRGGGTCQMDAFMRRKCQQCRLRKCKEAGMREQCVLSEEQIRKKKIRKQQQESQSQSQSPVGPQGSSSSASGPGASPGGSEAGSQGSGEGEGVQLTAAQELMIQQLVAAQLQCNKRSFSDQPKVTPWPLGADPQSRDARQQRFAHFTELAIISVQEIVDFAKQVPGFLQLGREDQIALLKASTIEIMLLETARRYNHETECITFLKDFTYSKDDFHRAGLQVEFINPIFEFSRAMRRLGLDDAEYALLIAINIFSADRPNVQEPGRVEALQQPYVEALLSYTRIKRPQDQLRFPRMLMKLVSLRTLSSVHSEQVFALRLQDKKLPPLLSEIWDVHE
# Assay: Agonist activity at human LXRbeta assessed as association of SRC1 to LXRbeta ligand binding domain by FRET based cell-free ligand sensing assay
# Outline: (§1)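 Cell-free FRET ligand-sensing assay measuring ligand-dependent recruitment of a 24-amino-acid steroid receptor coactivator 1 (SRC1) fragment to the LXR ligand-binding domain. Percent efficacy is expressed against the maximal agonist response of the reference agonist. Values are means of at least two experiments, standard deviation ≤10%.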
row,EC50 [nM],Compound
1,87,C[C@@H](CCOc1cccc(CC(=O)O)c1)N(Cc1cccc(C(F)(F)F)c1Cl)CC(c1ccccc1)c1ccccc1
2,41,C[C@H](CCN(Cc1cccc(C(F)(F)F)c1Cl)CC(c1ccccc1)c1ccccc1)Oc1cccc(CC(=O)O)c1
3,145,O=C(O)Cc1ccc2oc(CCN(Cc3cccc(C(F)(F)F)c3Cl)CC(c3ccccc3)c3ccccc3)cc2c1

# Molecular target: T2, Nuclear receptor subfamily 1 group I member 2 (Homo sapiens, UniProt O75469)
# T2 sequence (O75469 whole entry): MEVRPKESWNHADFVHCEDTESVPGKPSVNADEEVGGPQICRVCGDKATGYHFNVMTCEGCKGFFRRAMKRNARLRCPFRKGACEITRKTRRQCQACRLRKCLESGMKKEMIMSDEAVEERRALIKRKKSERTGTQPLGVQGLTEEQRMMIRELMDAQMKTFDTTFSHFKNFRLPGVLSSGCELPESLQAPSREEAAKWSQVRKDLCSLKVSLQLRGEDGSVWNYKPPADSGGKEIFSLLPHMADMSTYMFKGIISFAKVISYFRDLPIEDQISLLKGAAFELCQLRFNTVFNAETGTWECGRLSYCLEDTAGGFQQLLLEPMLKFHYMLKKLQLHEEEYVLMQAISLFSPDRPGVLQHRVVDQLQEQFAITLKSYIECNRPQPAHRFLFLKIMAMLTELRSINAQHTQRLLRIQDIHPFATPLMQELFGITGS
# Assay: Binding affinity to PXR by scintillation proximity binding assay
row,Ki [µM],Compound
1,> 10,C[C@H](CCN(Cc1cccc(C(F)(F)F)c1Cl)CC(c1ccccc1)c1ccccc1)Oc1cccc(CC(=O)O)c1

# Molecular target: T3, Oxysterols receptor LXR-alpha (Homo sapiens, UniProt Q13133)
# T3 sequence (Q13133 whole entry): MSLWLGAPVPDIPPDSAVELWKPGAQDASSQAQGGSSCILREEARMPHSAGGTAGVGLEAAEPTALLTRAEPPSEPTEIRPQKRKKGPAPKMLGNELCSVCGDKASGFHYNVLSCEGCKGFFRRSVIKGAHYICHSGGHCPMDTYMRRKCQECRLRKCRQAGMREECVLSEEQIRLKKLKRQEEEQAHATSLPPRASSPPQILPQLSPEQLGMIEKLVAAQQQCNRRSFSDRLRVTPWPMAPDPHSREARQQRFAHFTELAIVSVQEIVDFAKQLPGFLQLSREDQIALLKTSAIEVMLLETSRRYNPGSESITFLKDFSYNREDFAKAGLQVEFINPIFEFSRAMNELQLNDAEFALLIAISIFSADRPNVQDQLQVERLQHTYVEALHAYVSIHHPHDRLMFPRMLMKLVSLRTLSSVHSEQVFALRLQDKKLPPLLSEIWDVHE
# Assay: Agonist activity at human LXRalpha assessed as association of SRC1 to LXRalpha ligand binding domain by FRET based cell-free ligand sensing assay
# Outline: as §1
row,EC50 [nM],Compound
1,211,C[C@@H](CCOc1cccc(CC(=O)O)c1)N(Cc1cccc(C(F)(F)F)c1Cl)CC(c1ccccc1)c1ccccc1
2,200,C[C@H](CCN(Cc1cccc(C(F)(F)F)c1Cl)CC(c1ccccc1)c1ccccc1)Oc1cccc(CC(=O)O)c1
3,305,O=C(O)Cc1ccc2oc(CCN(Cc3cccc(C(F)(F)F)c3Cl)CC(c3ccccc3)c3ccccc3)cc2c1

# Molecular target: T4, Oxysterols receptor LXR-alpha (Homo sapiens) (UniProt Q13133)
# T4 sequence (whole entry): T3 sequence (Q13133 whole entry)
# Assay: Agonist activity at human LXRalpha assessed as association of SRC1 to LXRalpha ligand binding domain by FRET based cell-free ligand sensing assay relative 2-(3-(3-((2-chloro-3-(trifluoromethyl)benzyl)(2,2-diphenylethyl)amino)propoxy)phenyl)acetic acid
# Outline: as §1
row,Activity [%],Compound
1,91,C[C@@H](CCOc1cccc(CC(=O)O)c1)N(Cc1cccc(C(F)(F)F)c1Cl)CC(c1ccccc1)c1ccccc1
2,78,C[C@H](CCN(Cc1cccc(C(F)(F)F)c1Cl)CC(c1ccccc1)c1ccccc1)Oc1cccc(CC(=O)O)c1
3,20,O=C(O)Cc1ccc2oc(CCN(Cc3cccc(C(F)(F)F)c3Cl)CC(c3ccccc3)c3ccccc3)cc2c1

# System: RAW264.7
# Assay: Induction of [3H]cholesterol efflux in mouse RAW264.7 cells loaded with acetylated-LDL after 24 hrs
# Format: functional, cell-based
# Outline: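 Mouse RAW 264.7 macrophages were grown overnight, then loaded for 24 h with acetylated LDL (final 50 µg/mL) plus 3H-cholesterol (5 µCi/mL). Cells were washed and held 24 h in serum-free, phenol red-free medium with 1% fatty acid-free BSA and compound in DMSO. Efflux then ran 24 h into medium with 0.1% BSA, 5 µg/mL apoA-I and fresh compound. Filtered medium and NaOH cell lysate were counted by scintillation.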
row,EC50 [nM],Compound
1,54,C[C@@H](CCOc1cccc(CC(=O)O)c1)N(Cc1cccc(C(F)(F)F)c1Cl)CC(c1ccccc1)c1ccccc1
2,34,C[C@H](CCN(Cc1cccc(C(F)(F)F)c1Cl)CC(c1ccccc1)c1ccccc1)Oc1cccc(CC(=O)O)c1
